Compound activity (PubChem BioAssay)
RGS4 block = inhibitors of human RGS4. AID 463165. HEK293 M3R/RGS4 inducible, Fluo-4 calcium flux; active compounds read high; triggered by carbachol at its EC20. P49798. B-score at 10 µM. hit rate 0.45% among 310,000;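 active = B-score, a plate-corrected calcium signal, over three deviations above library mean, with baseline fluorescence within five deviations of library mean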;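 note: RGS4 expression induced by doxycycline in cells with stable M3 receptor; B-score is computed from the integrated fluorescence ratio over baseline after carbachol; higher B-score means a larger calcium signal and so more RGS4 inhibition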
Target sequence (P49798 whole entry, looked up): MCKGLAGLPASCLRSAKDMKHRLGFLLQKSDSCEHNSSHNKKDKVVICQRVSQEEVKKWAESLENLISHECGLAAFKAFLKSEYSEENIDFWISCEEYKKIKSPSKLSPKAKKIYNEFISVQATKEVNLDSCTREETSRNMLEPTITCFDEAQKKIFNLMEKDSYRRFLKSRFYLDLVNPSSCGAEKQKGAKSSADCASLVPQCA
RGS4 pot = RGS4 potentiation or activation; HEK293 M3R/inducible RGS4, carbachol calcium flux Fluo4; active compounds read low; B-score at 10 µM; hit rate 0.92% among 310,000; AID 463111;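 active = B-score of the integrated calcium signal more than 4 SD below the library mean, with starting fluorescence not abnormally high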;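 note: negative B-score means reduced calcium response which marks RGS4 activation or potentiation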
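Material: M3R-expressing HEK293 line, RGS4 induced by doxycycline | Schedule: Overnight RGS4 induction, 30 min dye load 37 °C, 20 min compound RT | Measured by: Fluo4 fluorescence kinetic imaging of calcium | Read-out: Integrated calcium ratio converted to B score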
MrgX1 antagonist = antagonists of human MrgX1 receptor; MRGX1-HEK293 calcium flux, Fluo-4, BAM8-22 antagonism; active compounds read low; AID 588676; Q96LB2; B-score at 10 µM; hit rate 1.3% among 310,000;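 active = calcium-response B-score plate-corrected more than 3 library SD below zero, starting fluorescence within 5 deviations, no agonist response on first addition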;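 note: peak minus trough fluorescence over baseline after final BAM8-22 challenge near maximal dose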
Target sequence (Q96LB2 whole entry, looked up): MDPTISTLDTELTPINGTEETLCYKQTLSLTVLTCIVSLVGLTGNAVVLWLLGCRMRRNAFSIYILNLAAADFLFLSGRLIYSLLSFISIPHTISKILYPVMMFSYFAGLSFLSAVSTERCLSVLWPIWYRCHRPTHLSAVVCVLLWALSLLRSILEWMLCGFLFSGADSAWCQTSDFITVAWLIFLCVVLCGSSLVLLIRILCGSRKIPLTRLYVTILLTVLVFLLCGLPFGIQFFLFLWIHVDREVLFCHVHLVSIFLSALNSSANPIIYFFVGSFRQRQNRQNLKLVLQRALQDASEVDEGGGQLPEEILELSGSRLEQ
MrgX1 PAM = allosterically activates human MrgX1 receptor signaling; AID 588675; B-score at 10 µM; MrgX1-HEK293, Fluo-4 calcium flux, FDSS; active compounds read high; hit rate 0.63% among 310,000;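 active = plate-corrected calcium response at least 3 library SD above typical, normal starting fluorescence, not activating the receptor alone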;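 note: compound read alongside a low EC10 to EC30 dose of BAM8-22 agonist; peak minus trough fluorescence over baseline measured at the second addition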
MrgX1 ag = agonists of human MrgX1 receptor; Q96LB2; MrgX1-HEK293 cells, Fluo-4 calcium fluorescence, agonist mode; active compounds read high; B-score at 10 µM; hit rate 0.44% among 310,000; AID 588627;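 active = calcium response B-score plate-corrected fluorescence ratio at least 3 library SD, with starting fluorescence B-score inside 5 SD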
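Material: MrgX1-expressing HEK293 cells / Dosing: compound as first of three additions / Incubation: overnight seeding, then 1 h dark dye loading / Signal: Fluo-4 NW calcium fluorescence / Evaluation: B-scored fluorescence response ratio / Benchmarks: positive and negative control wells on each plate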
RGS4 activ val = confirmation of RGS4 activators | shares compounds with RGS4 pot | HEK293 M3R/RGS4 inducible, carbachol calcium flux Fluo4 | inhibition, % at 10 µM | hit rate 89% among 1,100 | AID 602282;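 active = inhibition above 3 SD of the buffer control wells, cut at about 41% in these data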;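 note: signal is the integrated peak-minus-minimum Fluo4 fluorescence over baseline ratio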
M3R Ca counter = counter-screen for RGS4 activators: effect in non-induced cells | hit rate 82% among 1,100 | inhibition, % at 10 µM | HEK293 M3R non-induced RGS4, Fluo4 calcium flux; after carbachol challenge at its EC90 | shares compounds with RGS4 pot;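 active = inhibition exceeding 3 SD of buffer-only control wells, cut at about 26% in these data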;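 note: percent drop in integrated peak-minus-baseline over baseline Fluo4 ratio after carbachol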
Numbers without * were called inactive; i = inactive; / = no result shown. Most compounds without a hit are left out; they make up all but 3.5% or so of the library.

SMILES	RGS4 block	RGS4 pot	MrgX1 antagonist	MrgX1 PAM	MrgX1 ag	RGS4 activ val	M3R Ca counter
CCSc1nc2sc3c(c2c(=O)n1-c1ccccc1)CCN(C(C)C)C3	i	-7.9*	i	i	i	64*	0
CCC1(c2ccccc2)NC(=O)N(CC(=O)NCCN2C(=O)S/C(=C\c3cccnc3)C2=O)C1=O (stereo not given)	i	i	i	i	i	/	/
Cc1ccc2scc(CN3CCCC3)c2c1	i	i	i	i	i	/	/
O=C(O)c1cc(-c2ccccc2)nn1CC1CC(c2cccc([N+](=O)[O-])c2)=NO1 (stereo not given)	i	i	i	i	i	/	/
CCOc1ccc(C(NC(=O)CC)c2c(O)ccc3ccccc23)cc1 (stereo not given)	i	i	i	i	i	/	/
COc1cc(OC)cc(C(=O)NCCn2ccc3ccccc32)c1	i	i	i	i	i	/	/
CC(=O)c1ccc(N2CCN(CC(O)COC(c3ccccc3)c3ccccc3)CC2)cc1 (stereo not given)	i	-7.7*	i	i	i	62*	84*
CC(C)Nc1nnc(SCC(=O)Nc2ccc3c(c2)C(=O)c2ccccc2C3=O)s1	i	-11*	i	i	i	88*	45*
CCCC/C(C)=N/NC(=O)c1cn(-c2ccccc2)nc1-c1ccccc1	i	i	i	i	i	/	/
COc1cccc(-c2nc(N3CCCCC3)c3ccccc3n2)c1O	i	-8.8*	i	i	i	92*	91*
CCOC(=O)c1ccc(Nc2cc(C)nc(C)c2C(=O)OCC)cc1	i	-8.4*	i	i	i	58*	84*
COc1ccccc1Nc1nnc(SCC(=O)Nc2nc(-c3ccc(F)cc3)cs2)s1	i	i	i	i	i	/	/
Cc1cc(SCC(=O)c2ccccc2)n2nc(C)nc2n1	i	-9*	i	i	i	0	0
CN(C)/C=C1\SC(=S)N(c2ccc(F)cc2)C1=O	i	i	i	i	i	/	/
COc1ccc(OC)c(NC(=O)c2cc(-c3cc(Cl)ccc3O)n[nH]2)c1	i	i	i	i	i	/	/
CC(C)CNCC(=O)N1c2ccccc2Sc2ccccc21	i	-8*	i	i	i	86*	50*
CCOC(=O)C1=C(Cc2ccc(Cl)cc2)C(=O)c2ccccc2C1=O	i	-9.3*	-4.5*	i	i	86*	30*
NC(=O)CCN1CCN(Cc2nc(C(c3ccccc3)c3ccccc3)no2)CC1	i	-8.7*	i	i	i	92*	58*
CN(C)CC/C=C1\c2ccccc2COc2ccccc21	i	-8*	i	i	i	94*	93*
CCc1cc2c(=O)oc(-c3ccc(Br)cc3)nc2s1	i	i	/	/	/	/	/
O=C(NCCc1ccccc1)C(c1cccs1)N(C(=O)CCl)c1ccc(Cl)cc1 (stereo not given)	i	-8.1*	i	i	i	50*	0
CCN(CC)c1c([N+](=O)[O-])c(=O)n(CC)c2ccccc12	i	i	i	i	i	/	/
CCCc1cc(N2CCOCC2)n2ncc(-c3ccccc3)c2n1	i	i	i	i	i	/	/
COc1ccc2cc3cc(C(=O)Nc4ccccc4N4CCN(C)CC4)oc3nc2c1	i	-8.9*	i	i	i	40*	0
CC(NS(=O)(=O)OCC(Cl)(Cl)Cl)c1ccc(C(C)(C)C)cc1 (stereo not given)	i	-8*	i	i	i	91*	94*
SMILES	RGS4 block	RGS4 pot	MrgX1 antagonist	MrgX1 PAM	MrgX1 ag	RGS4 activ val	M3R Ca counter
CC(C)[C@H](NC(=O)OCc1ccccc1)C(=O)OCc1cc(=O)oc2cc(O)ccc12	i	i	i	i	i	/	/
Cc1ccc(S(=O)(=O)N/N=C2/CC(c3ccccc3)Oc3ccccc32)cc1[N+](=O)[O-] (stereo not given)	i	i	i	i	i	/	/
CN1CCN(C(=O)CCN2C(=O)/C(=C/c3cccc(Br)c3)SC2=S)CC1	i	i	i	i	i	/	/
CC(=O)NCCn1c(SCC(=O)NCC2CCCO2)nc2ccccc2c1=O (stereo not given)	i	i	i	i	i	/	/
CCCCc1ccc(/C(C)=N/NC(=O)C2CCCC2)cc1	i	i	i	i	i	/	/
CCOC(=O)c1cc2sccc2n1CCCN1C(=O)c2ccccc2C1=O	i	-7.9*	i	i	i	73*	84*
COc1ccccc1N1CCN(C(=O)c2ccc3c(Cl)c4c(nc3c2)CCCC4)CC1	i	-9.7*	i	i	i	86*	79*
CN1CCN(CC(=O)Nc2c(C(=O)c3ccccc3)oc3ccccc23)CC1	i	-10*	i	i	i	70*	27*
CC1CCN(CCCCOc2ccc(F)cc2)CC1	i	i	i	i	i	/	/
CCC(C(=O)Nc1cccnc1Cl)c1ccccc1 (stereo not given)	i	i	i	i	i	/	/
Cc1ccc2nc(Cl)c3cc(C(=O)NCCCN4CCCC4)sc3c2c1	i	-7.6*	i	i	i	65*	40*
Nn1cnc2c(c1=O)C1(CCCCC1)Cc1ccccc1-2	i	i	i	i	i	/	/
CCCN(CC(=O)Nc1ccccc1C)C(=O)C1CCN(c2ncnc3sc(C)c(C)c23)CC1	i	-8.7*	i	i	i	64*	27*
CC1CCN(c2ccccc2NC(=O)c2ccc(Br)o2)CC1	i	-9.4*	i	i	i	54*	0
NC(=O)c1oc2ccccc2c1NC(=O)C1CC(=O)N(c2ccccc2)C1 (stereo not given)	i	i	i	i	i	/	/
